# Bioassay records as filed in PubChem.
# Hep lipid drop: modulators of hepatic lipid droplet formation; inhibition, % at 6.5 µM; AML12 mouse hepatocytes, oleate lipid droplets, BODIPY imaging; hit rate 0.4% among 240,000;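 active means lipid droplet intensity inhibited by at least 50%, with more than 500 cells counted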
#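 material = mouse AML12 hepatocyte cell line, fixed after treatment | also added = 100 µM oleic acid challenge | doses = compound at 6.5 µM only | schedule = overnight exposure | technique = Image-based BODIPY and DAPI two-channel analysis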
# TbMetRS inhib: blocks T. brucei methionyl-tRNA synthetase activity. purified T. brucei MetRS, ATP depletion, Kinase-Glo luminescence. inhibition, % at 11.9 µM. hit rate 0.4% among 360,000;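 active means inhibition above a per-plate cutoff of the control wells' mean inhibition plus 3 SD, cut at about 5.5% in these data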;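 further: 0% = DMSO wells median and 100% = median of wells with control inhibitor compound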
#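 Dosing: 11.9 µM compound single dose, 0.9% DMSO; Assay system: purified T. brucei MetRS enzyme; Measured by: Kinase-Glo luciferase luminescence reporting remaining unconsumed ATP; Schedule: 15 min plus 2 h at 25 °C.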
# HCV NS3 hel inh: blocks Hepatitis C virus NS3 helicase unwinding. AID 1800. NS3 helicase DNA unwinding, Cy5 molecular beacon fluorescence. inhibition, % at 10.9 µM. hit rate 0.56% among 290,000;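 active means inhibition above the mean of all tested compounds plus 3 SD, set per campaign, cut at about 35% in these data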;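 further: 0% = DMSO wells and 100% = thioflavine S control wells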
#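 System: HCV NS3 helicase fragment; control set: DMSO and thioflavine S; technique: Cy5 fluorescence at 0 and 60 min, beacon hairpin quenching; reagent: beacon DNA duplex substrate plus ATP; replicates: singlicate; schedule: 1 h reaction at 25 °C, ATP-initiated; medium: MOPS buffer pH 6.5 with MgCl2, DTT, Tween20, BSA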
# core dimer inh: blocks dimerization of HCV core protein; TR-FRET GST/Flag-core106 dimerization, 1536-well; inhibition, % at 5 µM; hit rate 0.33% among 300,000; AID 1899;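 active means inhibition above the mean of all tested compounds plus 3 SD, set per screening campaign, cut at about 45% in these data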
#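 Material: GST/Flag-tagged HCV core106 proteins. Incubation: 4 h, 22.5 °C incubation. Read-out basis: inhibition (%) from 671 over 617 nm ratio. Measured by: TR-FRET, excitation 340 nm, emission 617 and 671 nm.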
# Tb MetRS conf: Trypanosoma brucei MetRS inhibition confirmed; inhibition, % at 11.9 µM; T. brucei MetRS enzyme, luminescence (ATP depletion); shares compounds with TbMetRS inhib; hit rate 93% among 1,400; in the data active means inhibition above about 7%
# Jurkat cytotox: kills Jurkat cells in T. brucei MetRS counterscreen; shares compounds with TbMetRS inhib; Jurkat cells viability, ATP luminescence; inhibition, % at 8.3 µM; hit rate 12% among 1,400; AID 624413; in the data active means inhibition above about 15%;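 further: 0% = vehicle and 100% = reference inhibitor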
# Tb MetRS inh FP: inhibits T. brucei methionyl tRNA synthetase in orthogonal FP test | purified T. brucei MetRS, fluorescence polarization | inhibition, % at 11.9 µM | AID 651607 | hit rate 44% among 1,400 | shares compounds with TbMetRS inhib; in the data active means inhibition above about 17%;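 further: 0% = vehicle wells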
# * marks the source's active call; other numbers are inactive results; x = no result shown. This is a sample that favours compounds with a hit; in the whole collection about 1.3% have one here.
SMILES,Hep lipid drop,TbMetRS inhib,HCV NS3 hel inh,core dimer inh,Tb MetRS conf,Jurkat cytotox,Tb MetRS inh FP
O=C(O)C1CCC2CCCC21 (stereo not drawn),x,-0.4,x,x,x,x,x
O=C(CSc1nc2ncc(Cl)cc2[nH]1)c1c[nH]c2ccccc12,-11.5,1.1,-10.9,6.0,x,x,x
O=C(NCc1ccccc1)c1ccc(Cn2cc(C(F)(F)F)ccc2=O)cc1,x,-0.1,-8.5,-2.5,x,x,x
CC(=O)Oc1ccc(/C=N/NC2=NS(=O)(=O)c3ccccc32)cc1,x,2.4,34.6,-3.7,x,x,x
COc1ccc2oc(C(=O)OCC(=O)N(CCC#N)c3ccccc3)c(C)c2c1,-17.0,0.0,2.4,21.6,x,x,x
Cc1cccc(Cn2c(NC3CCCC3)nc3c2c(=O)[nH]c(=O)n3C)c1,x,0.4,x,x,x,x,x
C[C@H](O)[C@@H]1C(=O)N2CCc3c([nH]c4ccccc34)[C@@H]2C[C@@H]1N(C)Cc1ccc(Cl)cc1,x,86.7*,x,x,104.4*,-5.5,83.4*
O=C(Nc1ccc(F)c(F)c1)c1ccc(-n2cncn2)c([N+](=O)[O-])c1,x,37.0*,x,x,58.1*,13.4,28.9*
N#Cc1ccc(Sc2nc3ccccc3[nH]2)cc1C#N,x,16.9*,-8.0,0.0,28.9*,0.2,14.1
Cc1ccc(NC(=O)CCNS(=O)(=O)c2cc(Br)cnc2N)c(Cl)c1,-23.4,x,-7.7,-3.6,x,x,x
Cc1cccc(CCNC(=O)c2cc(S(=O)(=O)N3CCCCC3)c[nH]2)c1,-6.1,26.6*,13.7,8.7,46.2*,6.7,27.6*
O=C(Nc1cc(F)ccc1F)c1ccc(-n2cncn2)c([N+](=O)[O-])c1,x,36.1*,x,-5.5,56.6*,2.1,33.0*
O=C(c1ccncc1)c1ccc(N2CCN(C3CC(=O)N(Cc4cccs4)C3=O)CC2)cc1 (stereo not drawn),5.0,6.6*,-5.6,2.6,14.2*,11.2,6.0
COc1ccc(OC)c(C2C(C#N)=C(N)Oc3cc(N)ccc32)c1 (stereo not drawn),-25.6,35.9*,30.4,2.0,3.7,12.2,3.6
CO[C@H]1CN(C)C(=O)c2ccc(NC(=O)C3CCC3)cc2OC[C@H](C)N(CC2CCCCC2)C[C@@H]1C,x,-0.3,x,x,x,x,x
CC(CNC(=S)Nc1cc(F)cc(F)c1)CSc1ccc(Cl)cc1 (stereo not drawn),-3.4,12.8*,6.4,-1.6,24.8*,2.2,27.5*
O=C(N/N=C/c1ccc(-c2ccc(S(=O)(=O)Nc3ncccn3)cc2)o1)c1cc2ccccc2cc1O,19.8,6.8*,33.2,-37.4,29.7*,-3.7,26.6*
C(=N\Nc1nc2ccccc2[nH]1)/c1ccc2ncccc2c1,3.7,4.2,-29.9,-15.3,x,x,x
CN1CCN(S(=O)(=O)c2ccc(N3CCN(S(=O)(=O)/C=C/c4ccccc4)CC3)nc2)CC1,x,0.2,-30.9,-0.2,x,x,x
COC(=O)c1ccc(N/C=C/C(=O)c2ccccc2)cc1,-19.0,-1.2,-2.9,-6.3,x,x,x
CC1=CNC(=O)CC(C)(C)C1,x,0.4,x,x,x,x,x
Cc1ccc(Cl)cc1-c1cc(C(=O)NCc2ccc(C(F)(F)F)cc2)[nH]n1,x,-0.1,x,x,x,x,x
Cc1cc(C)c(O)c(-c2cc(C(=O)NCCc3ccc(S(N)(=O)=O)cc3)[nH]n2)c1,-15.4,5.7*,1.4,-3.7,15.3*,3.5,17.1*
CCN1C(=O)C(CC(=O)Nc2ccc(F)cc2)N(CCc2ccc(OC)cc2)C1=S (stereo not drawn),-6.3,30.1*,-23.6,0.7,47.3*,-6.7,35.7*
COc1ccc(CN=C2NN=C(c3ccc(Cl)cc3)CS2)cc1,18.6,-0.8,-7.6,4.1,x,x,x
SMILES,Hep lipid drop,TbMetRS inhib,HCV NS3 hel inh,core dimer inh,Tb MetRS conf,Jurkat cytotox,Tb MetRS inh FP
COC(=O)/C(=C/c1ccco1)NC(=O)c1ccccc1,-5.1,-0.8,-3.5,-13.7,x,x,x
CCc1ccccc1NC(=O)CNC(=O)CNC(=O)c1cccs1,x,-0.5,x,x,x,x,x
CC1(C)Cc2c(c(-c3ccco3)nc3sc4c(NCCN5CCOCC5)ncnc4c23)CO1,4.9,-0.5,23.0,3.6,x,x,x
CC(=O)c1ccc(Nc2nc(C(N)Cc3ccc(Cl)cc3)cs2)cc1 (stereo not drawn),x,0.2,x,x,x,x,x
CCCCC#Cc1cncc(C(=O)NN)c1,-3.2,5.7*,5.3,-0.5,2.5,6.4,5.9
CCOCCCNc1ncnc2c1[nH]c1ccccc12,-34.2,54.6*,-1.2,5.8,76.4*,13.1,51.6*
Cc1ccc2[nH]cc(S(=O)(=O)c3ccc(C)c(C)c3)c(=O)c2c1,-1.8,6.8*,-9.8,5.7,38.1*,3.9,8.7
CN(C)c1ccc(-c2[nH][nH]c(=O)c2NC(=O)c2ccc3ccccc3n2)cc1,x,12.7*,x,x,1.2,6.2,1.8
COc1ccccc1C(=O)COC(=O)Cc1ccccc1F,x,-0.3,x,x,x,x,x
COc1ccccc1NC(=S)N1CCN(Cc2ccc3c(c2)OCO3)CC1,-14.9,-1.1,-0.4,-6.9,x,x,x
CN(CCC(=O)Nc1ccc(Cl)cc1)Cc1ccccc1,-0.3,13.8*,-5.0,9.6,30.7*,8.4,15.4
COc1cc(-c2ccc3c(=O)c4ccccc4n(C)c3c2)cc(OC)c1OC,-4.1,-0.2,-11.5,16.9,x,x,x
C/C(=C1/SC(=S)N(CCC(=O)O)C1=O)c1ccc(O)cc1,12.6,25.9*,1.0,-7.7,64.1*,2.5,24.5*
Cn1cc([C@]2(O)C(=O)Nc3ccc(F)cc32)c2ccccc21,x,-0.3,x,x,x,x,x
CC1(C)CC(N2CCN(CCO)CC2)=CC(=S)N1,14.0,6.2*,-2.2,-5.2,3.4,-0.1,-3.5
CN(CC(=O)Nc1ccc(Cl)cc1)C(=O)CCc1ccccc1,-2.7,19.7*,-7.0,2.4,39.2*,-4.7,17.8*
CCC1CCCN1Cn1cnc2c([nH]c3ccc(Cl)cc32)c1=O (stereo not drawn),2.5,5.8*,-3.5,-16.8,17.9*,4.2,-2.1
CCN(CC)C(=O)C1=C(C)N(CCCN2CCCC2=O)C(=O)C(CC(=O)NC2CCCC2)C1 (stereo not drawn),x,-1.4,x,x,x,x,x
O=C(NCc1nc2ccccc2[nH]1)C1=C[C@@H](c2csc3ccccc23)C[C@@H](OCCCCO)O1,-14.3,72.2*,x,-10.1,100.9*,-4.8,77.2*
Cc1ccc(NC(=O)/C(=C/c2cccs2)NC(=O)c2ccco2)c(C)c1,-5.5,-0.5,4.9,-19.2,x,x,x
N#Cc1ccc(CSc2nnc(Nc3ccccc3)s2)cc1,x,52.3*,6.2,22.2,63.9*,-1.4,39.0*
CCn1c(=O)c(CCC(=O)N2CCN(c3ccccn3)CC2)c(C)c2c(C)nn(-c3cccc(C)c3)c21,-17.8,0.0,-20.3,13.0,x,x,x
COc1cc([N+](=O)[O-])cc(/C=C2/SC(=S)N(Cc3ccccc3)C2=O)c1O,-10.9,-0.8,24.4,-4.6,x,x,x
O=C(CNC(=O)c1ccc(Br)cc1)N/N=C/c1ccc[nH]1,-0.4,23.1*,-13.5,-3.4,47.1*,9.7,21.8*
